Results on one compound are retold here after ChEMBL document CHEMBL4364270, “Structure-activity relationship studies on Bax activator SMBA1 for the treatment of ER-positive and triple-negative breast cancer” (Eur J Med Chem, 2019).

Data set [1] concerns MDA-MB-231. Briefly: Antiproliferative activity against triple negative human MDA-MB-231 cells assessed as reduction in cell growth incubated for 48 hrs by MTT assay. The format is functional, cell-based. Conditions: MDA-MB-231, 48 h. The essentials:
(§1)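 MTT viability: MCF-7 and MDA-MB-231 seeded 1×10^4 cells/well, exposed to DMSO or 0.01-100 μM for 48 h; MTT (5 mg/mL in PBS) added 4 h, formazan dissolved in DMSO, OD 550 nm; quadruplicate wells; IC50 fitted for compounds giving >50% inhibition at 10 µM; at least three independent experiments.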

For data set [2], the system named is MCF-10A. Briefly: Antiproliferative activity against human MCF10A cells assessed as reduction in cell growth incubated for 72 hrs by MTT assay. The format is functional, cell-based. The essentials:
(§2)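 MTT viability after 72 h exposure at indicated concentrations; cells seeded at 1×10^3 cells/well (T47D, MDA-MB-468, MCF-10A, MCF-7/ADR) in 96-well plates; quadruplicate wells, independently repeated three times; IC50 as mean ± SE of at least three experiments.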
In general terms: Formazan colour is commonly taken as a measure of viable cells.

The test system of data set [3] is T47D. Put plainly: Antiproliferative activity against ER-positive human T47D cells assessed as reduction in cell growth incubated for 72 hrs by MTT assay. The data set is classed as functional, cell-based. In outline:
as §2

Data set [4] relates to MDA-MB-231. Briefly: Antiproliferative activity against triple negative human MDA-MB-231 cells assessed as reduction in cell growth at 10 uM incubated for 48 hrs by MTT assay relative to control. The format is functional. Conditions: MDA-MB-231, 48 h. In outline:
as §1

Data set [5] relates to MCF7. Briefly: Potency index, ratio of SMBA1 IC50 to compound IC50 for antiproliferative activity against ER-positive human MCF7 cells assessed as reduction in cell growth incubated for 48 hrs by MTT assay. The data set is classed as functional.
The test system of data set [6] is MDA-MB-231. Put plainly: Potency index, ratio of IC50 of (E/Z)-2-(2-((2-nitro-9H-fluoren 9-ylidene)methyl)phenoxy)ethan-1-amine to IC50 of compound for antiproliferative activity against triple negative human MDA-MB-231 cells assessed as reduction in cell growth incubated for 48 hrs by MTT assay. The format is functional.
For data set [7], the system named is MCF7. Put plainly: Potency index, ratio of IC50 of (E/Z)-2-(2-((2-nitro-9H-fluoren 9-ylidene)methyl)phenoxy)ethan-1-amine to IC50 of compound for antiproliferative activity against ER-positive human MCF7 cells assessed as reduction in cell growth incubated for 48 hrs by MTT assay. The data set is classed as functional.
Data set [8] deals with MDA-MB-231. Briefly: Antiproliferative activity against triple negative human MDA-MB-231 cells assessed as reduction in cell growth at 1 uM incubated for 48 hrs by MTT assay relative to control. The data set is classed as functional. Conditions: MDA-MB-231, 48 h. The essentials: as §1
Data set [9] concerns MCF7. Briefly: Antiproliferative activity against ER-positive human MCF7 cells assessed as reduction in cell growth at 1 uM incubated for 48 hrs by MTT assay relative to control. The note with it: MCF7, 48 h. The format is functional. In outline:
as §1

The subject of data set [10] is MDA-MB-468. Put plainly: Antiproliferative activity against triple negative human MDA-MB-468 cells assessed as reduction in cell growth at 1 uM incubated for 72 hrs by MTT assay relative to control. The data set is classed as functional. Conditions: MDA-MB-468, 72 h. In outline: as §2
For data set [11], the system named is MDA-MB-231. Put plainly: Inhibition of colony formation in triple negative human MDA-MB-231 cells at 1 uM supplemented with fresh medium containing compound every 72 hrs for 2 weeks by crystal violet staining based assay. The format is functional, cell-based. In outline:
(§3)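 Clonogenic assay: 800 cells per well seeded, treated after 24 h with 1 μM or DMSO vehicle, medium with compound renewed every 72 h for 2 weeks; PBS wash, 0.01% crystal violet 10 min, whole-well density digitally quantified; triplicate, one-way ANOVA, SD error bars.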

The subject of data set [12] is MCF7. Briefly: Inhibition of colony formation in ER-positive human MCF7 cells at 1 uM supplemented with fresh medium containing compound every 72 hrs for 2 weeks by crystal violet staining based assay. The format is functional, cell-based. The essentials:
as §3

The test system of data set [13] is MDA-MB-231. Put plainly: Induction of apoptosis in triple negative human MDA-MB-231 cells assessed as appearance of concentrated dense granules at 5 to 10 uM incubated for 24 hrs by Hoechst 33342 staining based fluorescence microscopy. The format is functional, cell-based. In outline: (§4)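 Cells on coverslips (2.5×10^5/well) treated with DMSO or 5 and 10 μM for 24 h, washed in binding buffer, stained 15 min with FITC-annexin V, ethidium homodimer III and Hoechst 33342, mounted and imaged by fluorescence microscopy (DAPI filter) from center and peripheral regions.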

In data set [14] the test system is MCF7. Briefly: Induction of apoptosis in ER-positive human MCF7 cells assessed as appearance of concentrated dense granules at 5 to 10 uM incubated for 24 hrs by Hoechst 33342 staining based fluorescence microscopy. The data set is classed as functional, cell-based. The essentials:
as §4

Data set [15] has as its target Apoptosis regulator BAX (Homo sapiens) (UniProt Q07812). Put plainly: Activation of Bax in ER-positive human MCF7 cells assessed as reduction in Bax phosphorylation at Ser184 at 5 uM incubated upto 48 hrs by Western blotting analysis. The format is cell-based. The note with it: TDE = time-dependent effect. In outline: (§5)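 Western blot of MCF-7 (and MDA-MB-231 for cytosolic fractions) cells exposed to 5 μM over 0-48 h; 30 µg protein per lane on SDS-PAGE, PVDF transfer, 5% milk block, overnight primary antibodies (total Bax, p-Bax, active Bax 6A7, cytochrome C), ECL detection; cytosolic fraction used for cytochrome c and Bax.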
(In general: Immunoblotting shows a protein as a band on a membrane.)

In data set [16] the test system is MCF7. Briefly: Induction of apoptosis in ER-positive human MCF7 cells assessed as increase in total Bax protein level at 5 uM incubated upto 48 hrs by Western blot analysis. The data set is classed as functional, cell-based. In outline: as §5
Data set [17] addresses Apoptosis regulator BAX (Homo sapiens) (UniProt Q07812). Put plainly: Activation of Bax in ER-positive human MCF7 cells assessed as increase in cytosolic cytochrome C level at 5 uM incubated for 48 hrs by Western blot analysis. The data set is classed as cell-based. In outline:
as §5

The test system of data set [18] is MCF7. Briefly: Induction of apoptosis in ER-positive human MCF7 cells assessed as decrease in cytosolic Bax level at 5 uM incubated for 48 hrs by Western blot analysis. The data set is classed as functional, cell-based. The essentials:
as §5

Data set [19] relates to MDA-MB-231. Put plainly: Induction of apoptosis in triple-negative human MDA-MB-231 cells assessed as decrease in cytosolic Bax level at 5 uM incubated for 48 hrs by Western blot analysis. The format is functional, cell-based. In outline:
as §5

The subject of data set [20] is MCF7. Briefly: Induction of apoptosis in ER-positive human MCF7 cells assessed as upregulation of PARP1 cleavage incubated for 48 hrs by Western blot analysis. The data set is classed as functional, cell-based. The essentials: (§6)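 Western blot: cells harvested after treatment, lysates quantified by Bradford (BSA standard), 30 µg protein resolved by SDS-PAGE, transferred to PVDF, blocked in 5% nonfat milk, probed overnight with anti-PARP-1, anti-cleaved PARP-1 or anti-cyclin D1 (1:1,000) and β-actin loading control; ECL visualization.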

Data set [21] deals with MDA-MB-231. Briefly: Induction of apoptosis in triple negative human MDA-MB-231 cells assessed as upregulation of caspase3 cleavage incubated for 48 hrs by Western blot analysis. The format is functional, cell-based.
Data set [22] relates to MDA-MB-231. Put plainly: Induction of apoptosis in triple-negative human MDA-MB-231 cells assessed as downregulation of cyclin D1 level incubated for 48 hrs by Western blot analysis. The format is functional, cell-based. The essentials: as §6
Data set [23] has as its system MDA-MB-231. Put plainly: Antitumor activity against triple-negative human MDA-MB-231 cells xenografted in mouse assessed as reduction in tumor growth at 2.5 mg/kg, ip administered once daily for 7 days. The format is functional. The note with it: MDA-MB-231, ip, 168 h, read-out: GI. In outline:
(§7)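 Female nude mice (6 weeks) given 2.5×10^6 MDA-MB-231 cells in PBS into third mammary fat pad, randomized into four groups; at 200 mm³ tumor volume dosed i.p. daily for 7 days in 50% DMSO/50% PEG vehicle; tumor volume (0.5×L×W²) and body weight measured daily; one-way ANOVA.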
A general note: A xenograft is tissue or cells of one species grown in another, often human tumour cells in immunodeficient mice.

Data set [24] is described as follows: Toxicity in mouse xenografted with triple-negative human MDA-MB-231 cells assessed as slight reduction in body weight at 2.5 mg/kg, ip administered once daily for 7 days. The format is organism-based. Conditions: in vivo, 168 h. In outline: as §7

Active and inactive are the calls of the source. The rule behind the calls is not given here.

Chain of Apoptosis regulator BAX (Homo sapiens) (Q07812 whole entry): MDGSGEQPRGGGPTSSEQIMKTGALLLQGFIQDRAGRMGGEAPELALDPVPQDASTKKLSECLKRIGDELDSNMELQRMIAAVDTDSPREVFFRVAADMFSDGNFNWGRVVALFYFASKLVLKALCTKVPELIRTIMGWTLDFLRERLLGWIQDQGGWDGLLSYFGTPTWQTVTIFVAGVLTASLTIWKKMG

A word on the IC50: it is the midpoint of a concentration-inhibition curve. The inhibition is how much of the control response was suppressed. On to `NCCOc1ncccc1C=C1c2ccccc2-c2ccc([N+](=O)[O-])cc21`, for which the concentration for half-maximal inhibition (IC50) in data set [1] stood at 0.07 µM; in [2], 0.11 µM; in [3], 1.2 µM. For the same compound, in data set [4], the inhibition at 10 µM is above 50%. The “Ratio IC50” value is on record as 80 - 130 in data set [5], 40 - 60 in [6] and 40 - 60 in data set [7]. The inhibition at 1 µM in data set [8], in data set [9] and in data set [10] was above 50% throughout. Moreover, the inhibition result in data set [11] and in data set [12] was “Active” throughout. The result in [13], in [14], in [16], in [17], in data set [18] and in [19] was Active. For the same compound, in [15], the inhibition result was “Tde”. Further, the Activity result in [20] is “Dose-dependent effect”; in data set [21], “Dose-dependent effect”; in data set [22] it was “Dose-dependent effect”; in data set [24], “Toxic”. In [23], the inhibition in vivo at 2.5 mg/kg was determined as 55%.
